From ChEMBL document CHEMBL4024783, “Alkylated Piperazines and Piperazine-Azole Hybrids as Antifungal Agents” (J Med Chem, 2018)
≈ marks a conversion by molar mass, not a printed value.

Columns and labels:
Candida albicans [1] = assay: Antifungal activity against Candida albicans ATCC 10231 after 48 hrs by broth dilution method; format: functional; conditions: ATCC 10231, 48 h
Candida albicans [2] = assay: Antifungal activity against Candida albicans ATCC 64124 after 48 hrs by broth dilution method; format: functional; conditions: Candida albicans, ATCC 64124, 48 h
Procedure, shortened: (§1)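 CLSI M27-A3 broth microdilution with minor modifications. Overnight YPD culture grown at 35 °C, 200 rpm, adjusted to OD600 0.12, diluted in RPMI 1640 buffered to pH 7.0 with 0.165 M MOPS to a final 1–2 × 10^3 CFU/mL. Test compounds at 0.015–31.3 µg/mL, 48 h at 35 °C, DMSO <1.25%. […] Triplicate.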

Candida albicans [3] = assay: Antifungal activity against itraconazole and fluconazole susceptible Candida albicans ATCC MYA-2876 after 48 hrs by broth dilution method; format: functional; conditions: Candida albicans, ATCC MYA-2876, 48 h
Candida albicans [4] = assay: Antifungal activity against itraconazole and fluconazole resistant Candida albicans ATCC 90819 after 48 hrs by broth dilution method; format: functional; conditions: Candida albicans, ATCC 90819, 48 h; procedure, shortened: as §1
Candida albicans [5] = assay: Antifungal activity against itraconazole and fluconazole susceptible Candida albicans ATCC MYA-2310 after 48 hrs by broth dilution method; format: functional; conditions: Candida albicans, ATCC MYA-2310, 48 h
Candida albicans [6] = assay: Antifungal activity against itraconazole and fluconazole resistant Candida albicans ATCC MYA-1237 after 48 hrs by broth dilution method; format: functional; conditions: Candida albicans, ATCC MYA-1237, 48 h; procedure, shortened: as §1
Candida albicans [7] = assay: Antifungal activity against itraconazole and fluconazole resistant Candida albicans ATCC MYA-1003 after 48 hrs by broth dilution method; format: functional; conditions: Candida albicans, ATCC MYA-1003, 48 h; procedure, shortened: as §1
Nakaseomyces glabratus = assay: Antifungal activity against Candida glabrata ATCC 2001 after 48 hrs by broth dilution method; format: functional, CBS 138; conditions: Nakaseomyces glabratus, CBS 138, 48 h
Pichia kudriavzevii = assay: Antifungal activity against Candida krusei ATCC 6258 after 48 hrs by broth dilution method; format: functional; conditions: Pichia kudriavzevii, ATCC 6258, 48 h
Procedure, shortened: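 Yeasts tested per CLSI M27-A3 with minor changes. An overnight YPD culture (35 °C, 200 rpm) was adjusted to OD600 0.12 and diluted in MOPS-buffered RPMI 1640 (pH 7.0) to a final 1–2 × 10^3 CFU/mL. Compounds 0.015–31.3 µg/mL, DMSO <1.25%.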

Candida parapsilosis = assay: Antifungal activity against Candida parapsilosis ATCC 22019 after 48 hrs by broth dilution method; format: functional; conditions: Lodderomyces parapsilosis, ATCC 22019, 48 h
Aspergillus flavus = assay: Antifungal activity against Aspergillus flavus ATCC MYA-3631 after 48 hrs by broth dilution method; format: functional; conditions: ATCC MYA-3631, 48 h
Aspergillus nidulans = assay: Antifungal activity against Aspergillus nidulans ATCC 38163 after 48 hrs by broth dilution method; format: functional; conditions: Aspergillus nidulans, ATCC 38163, 48 h
Procedure, shortened: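 A. nidulans run per CLSI M38-A2. PDA spores were filtered through glass wool and counted by hemocytometer. Test range 0.03–31.3 µg/mL in MOPS-buffered RPMI 1640 (pH 7.0), final 5 × 10^5 CFU/mL.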

Aspergillus terreus = assay: Antifungal activity against Aspergillus terreus ATCC MYA-3633 after 48 hrs by broth dilution method; format: functional; conditions: Aspergillus terreus, ATCC MYA-3633, 48 h
Procedure, shortened: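 Molds tested per CLSI M38-A2. Spores were harvested from sporulating PDA cultures by filtering through glass wool and counted on a hemocytometer. Serial dilutions (0.03–31.3 µg/mL) were made in RPMI 1640 buffered to pH 7.0 with 0.165 M MOPS, final inoculum 5 × 10^5 CFU/mL.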

[8] = Aqueous solubility of the compound; format: physicochemical; conditions: buffer
[9] = Solubility of the compound in DMSO; format: physicochemical
Candida albicans [10] = assay: Antifungal activity against Candida albicans ATCC 10231 after 48 hrs in the presence of 10% FBS by broth dilution method; format: functional; conditions: ATCC 10231, 48 h

Row | SMILES | MIC (Candida albicans [1]) | MIC (Candida albicans [2]) | MIC (Candida albicans [3]) | MIC (Candida albicans [4]) | MIC (Candida albicans [5]) | MIC (Candida albicans [6]) | MIC (Candida albicans [7]) | MIC (Nakaseomyces glabratus) | MIC (Pichia kudriavzevii) | MIC (Candida parapsilosis) | MIC (Aspergillus flavus) | MIC (Aspergillus nidulans) | MIC (Aspergillus terreus) | solubility [8] | solubility [9] | MIC (Candida albicans [10])
1 | CCCCCCCCCCCCCN1CCN(CC(O)(Cn2cncn2)c2ccc(F)cc2F)CC1 (stereo not given) | 3.9 µM (≈ 1.97 µg/mL) | 15.4 µM (≈ 7.79 µg/mL) | 3.9 µM (≈ 1.97 µg/mL) | 3.9 µM (≈ 1.97 µg/mL) | 7.7 µM (≈ 3.89 µg/mL) | 7.7 µM (≈ 3.89 µg/mL) | 7.7 µM (≈ 3.89 µg/mL) | 1.9 µM (≈ 0.961 µg/mL) | 1.9 µM (≈ 0.961 µg/mL) | < 0.47 µM | 1.9 µM (≈ 0.961 µg/mL) | 1.9 µM (≈ 0.961 µg/mL) | 1.9 µM (≈ 0.961 µg/mL) | Soluble | Soluble | 
2 | CCCCCCCCCN1CCNCC1 | 147 µM (≈ 31.3 µg/mL) | > 147 µM | > 147 µM | 147 µM (≈ 31.3 µg/mL) | 147 µM (≈ 31.3 µg/mL) | 147 µM (≈ 31.3 µg/mL) | > 147 µM | 147 µM (≈ 31.3 µg/mL) | 147 µM (≈ 31.3 µg/mL) | > 147 µM | 147 µM (≈ 31.3 µg/mL) | > 147 µM | > 147 µM |  |  | 
3 | CCCCCCCCCCCN1CCNCC1 | 32.4 µM (≈ 7.79 µg/mL) | 32.4 µM (≈ 7.79 µg/mL) | 64.8 µM (≈ 15.6 µg/mL) | 32.4 µM (≈ 7.79 µg/mL) | 32.4 µM (≈ 7.79 µg/mL) | 32.4 µM (≈ 7.79 µg/mL) | 64.8 µM (≈ 15.6 µg/mL) | 32.4 µM (≈ 7.79 µg/mL) | 32.4 µM (≈ 7.79 µg/mL) | 32.4 µM (≈ 7.79 µg/mL) | 130 µM (≈ 31.2 µg/mL) | 64.8 µM (≈ 15.6 µg/mL) | 64.8 µM (≈ 15.6 µg/mL) |  |  | 
4 | CN1CCNCC1 [METHYLPIPERAZINE] | > 312 µM | > 312 µM | > 312 µM | > 312 µM | > 312 µM | > 312 µM | > 312 µM | > 312 µM | > 312 µM | > 312 µM | > 312 µM | > 312 µM | > 312 µM |  |  | 
5 | CCCCCCCCCCCCCN1CCNCC1 | 3.6 µM (≈ 0.967 µg/mL) | 3.6 µM (≈ 0.967 µg/mL) | 7.2 µM (≈ 1.93 µg/mL) | 3.6 µM (≈ 0.967 µg/mL) | 7.2 µM (≈ 1.93 µg/mL) | 7.2 µM (≈ 1.93 µg/mL) | 7.2 µM (≈ 1.93 µg/mL) | 1.8 µM (≈ 0.483 µg/mL) | 3.6 µM (≈ 0.967 µg/mL) | 7.2 µM (≈ 1.93 µg/mL) | 7.2 µM (≈ 1.93 µg/mL) | 3.6 µM (≈ 0.967 µg/mL) | 7.2 µM (≈ 1.93 µg/mL) | Soluble | Soluble | 
6 | CCCCCCCCCN1CCN(CC(O)(Cn2cncn2)c2ccc(F)cc2F)CC1 (stereo not given) | 2.2 µM (≈ 0.989 µg/mL) | 17.6 µM (≈ 7.91 µg/mL) | 8.8 µM (≈ 3.96 µg/mL) | 17.6 µM (≈ 7.91 µg/mL) | 35.2 µM (≈ 15.8 µg/mL) | 35.2 µM (≈ 15.8 µg/mL) | 35.2 µM (≈ 15.8 µg/mL) | 8.8 µM (≈ 3.96 µg/mL) | 2.2 µM (≈ 0.989 µg/mL) | 0.55 µM (≈ 0.247 µg/mL) | 1.1 µM (≈ 0.495 µg/mL) | 2.2 µM (≈ 0.989 µg/mL) | 4.4 µM (≈ 1.98 µg/mL) |  |  | 
7 | CCCCCN1CCN(CC(O)(Cn2cncn2)c2ccc(F)cc2F)CC1 (stereo not given) | > 79.5 µM | > 79.5 µM | > 79.5 µM | 79.5 µM (≈ 31.3 µg/mL) | > 79.5 µM | > 79.5 µM | > 79.5 µM | > 79.5 µM | > 79.5 µM | 39.6 µM (≈ 15.6 µg/mL) | > 79.5 µM | > 79.5 µM | > 79.5 µM |  |  | 
8 | Fc1ccc(C2(Cn3cncn3)CO2)c(F)c1 (stereo not given) | > 132 µM | > 132 µM | > 132 µM | > 132 µM | > 132 µM | > 132 µM | > 132 µM | > 132 µM | > 132 µM | > 132 µM | > 132 µM | > 132 µM | > 132 µM |  |  | 
9 | C[C@@H]1[C@H](O)[C@@H](C)/C=C/C=C/C=C/C=C/C=C/C=C/C=C/[C@H](O[C@@H]2O[C@H](C)[C@@H](O)[C@H](N)[C@@H]2O)C[C@@H]2O[C@](O)(C[C@@H](O)C[C@@H](O)[C@H](O)CC[C@@H](O)C[C@@H](O)CC(=O)O[C@H]1C)C[C@H](O)[C@H]2C(=O)O [AMPHOTERICIN B] |  |  |  | 1.1 µM (≈ 1.02 µg/mL) |  |  |  |  |  |  |  |  |  |  |  | 7.8 µg/mL
